In ChEMBL document CHEMBL1133865, “Flavonoids: structural requirements for antiproliferative activity on breast cancer cells” (Bioorg Med Chem Lett, 2001):

Columns and labels:
MCF7 [1] = assay: The compound was tested for antiproliferative activity against MCF-7 human breast cancer cells; assay type: functional, cell-based
How it was run: (§1)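 MCF-7 human breast cancer cells, MTT assay. Growth inhibition expressed as % of control absorbance after 6 days incubation. IC50 read graphically as the concentration giving a 50% decrease in cell growth. Mean of three experiments; deviations within ±5%.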

MCF7 [2] = assay: The compound was tested for antiproliferative activity against MCF-7 human breast cancer cells; In active; assay type: functional, cell-based; how it was run: as §1

Row | IC50 (MCF7 [1]) [µM] | IC50 (MCF7 [2]) | Compound
1 | 35.7 |  | COc1cccc2c1C(=O)CC(c1ccccc1)O2 (stereo not drawn)
2 | 36 |  | COc1cc(OC)c2c(c1)OC(c1ccccc1)CC2=O (stereo not drawn) [DIMETHYLPINOCEMBRIN]
3 | 27.5 |  | O=c1cc(-c2ccccc2)oc2c(O)c(O)ccc12 [7,8-DIHYDROXYFLAVONE]
4 | 16.3 |  | O=C(/C=C/c1ccccc1)c1ccc(O)cc1O [2',4'-DIHYDROXYCHALCONE]
5 |  | Not Active | O=C1CC(c2ccccc2)Oc2c1ccc(O)c2O (stereo not drawn)
6 | 22.2 |  | O=C(/C=C/c1ccccc1)c1ccc(O)c(O)c1O
7 | 29.2 |  | COc1ccc(O)c(C(=O)/C=C/c2ccccc2)c1
8 | 28.4 |  | O=C(/C=C/c1ccccc1)c1ccccc1O [2'-HYDROXYCHALCONE]
9 | 35.7 |  | COc1ccc2c(c1)OC(c1ccccc1)CC2=O (stereo not drawn)
10 | > 60 |  | COc1cc(O)c(C(=O)/C=C/c2ccccc2)c(O)c1
11 | 18.3 |  | COc1cccc(O)c1C(=O)/C=C/c1ccccc1
12 | 20 |  | COc1cc(O)c(C(=O)/C=C/c2ccccc2)c(OC)c1 [FLAVOKAWAIN B]
13 | 26.8 |  | COc1ccc(C(=O)/C=C/c2ccccc2)c(O)c1
